Test results published in ChEMBL document CHEMBL1147572, “Synthesis, SAR, and antitumor properties of diamino-C,N-diarylpyrimidine positional isomers: inhibitors of lysophosphatidic acid acyltransferase-beta” (Bioorg Med Chem Lett, 2004).
pIC50: −log10 of the molar value.

Legend:
[1] = test system: Lewis lung carcinoma cell line; test: In vitro inhibitory activity against murine Lewis lung tumor LL2 cell line; assay type: functional, cell-based; settings: Mus musculus
DU-145 = test: In vitro inhibitory activity against DU 145 cell line proliferation; assay type: functional, cell-based; settings: Homo sapiens
In short: (§1)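 Cell proliferation measured with a CyQuant fluorescent DNA-dye kit, following the method of an earlier report.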

K562 = test: In vitro inhibitory activity against K-562 cell line proliferation; assay type: functional, cell-based; settings: Homo sapiens; in short: as §1
[2] = molecular target: T1, 1-acyl-sn-glycerol-3-phosphate acyltransferase beta (Homo sapiens, UniProt O15120); test: Inhibitory activity against Lysophosphatidic acid acyltransferase-beta expressed in Sf9 insect cell membranes
T1 sequence (O15120 whole entry): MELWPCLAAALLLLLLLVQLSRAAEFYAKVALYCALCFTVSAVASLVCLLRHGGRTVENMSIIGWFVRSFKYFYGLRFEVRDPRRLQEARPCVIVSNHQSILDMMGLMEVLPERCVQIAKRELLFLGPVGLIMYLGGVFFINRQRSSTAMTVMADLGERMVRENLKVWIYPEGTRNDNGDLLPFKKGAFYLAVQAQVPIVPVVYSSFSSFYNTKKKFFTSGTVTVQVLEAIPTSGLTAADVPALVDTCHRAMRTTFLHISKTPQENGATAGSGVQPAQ
In short: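 LPAAT-β overexpressed in Sf9 insect cell membranes. Enzyme activity read colorimetrically with DTNB (5,5'-dithiobis(2-nitrobenzoic acid)).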

Mus musculus = test: Tumor growth delay against Lewis lung tumor LL2 cell line at 100 mg/kg q1d*4 intravenously in mice; settings: route intravenous
[3] = molecular target: T2, 1-acyl-sn-glycerol-3-phosphate acyltransferase alpha (Homo sapiens) (UniProt Q99943); test: Inhibitory activity against lysophosphatidic acid acyltransferase-alpha at 40 uM concentration
T2 sequence (whole entry): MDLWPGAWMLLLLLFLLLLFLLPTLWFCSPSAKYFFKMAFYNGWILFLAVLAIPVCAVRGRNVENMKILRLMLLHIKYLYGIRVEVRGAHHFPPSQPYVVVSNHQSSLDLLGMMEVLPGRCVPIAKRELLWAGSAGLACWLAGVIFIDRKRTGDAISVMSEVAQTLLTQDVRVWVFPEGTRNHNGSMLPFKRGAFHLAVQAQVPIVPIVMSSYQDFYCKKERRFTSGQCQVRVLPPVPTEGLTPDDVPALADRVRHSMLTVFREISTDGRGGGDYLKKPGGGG
In short: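 LPAAT-α overexpressed in Sf9 insect cell membranes in the same way. Activity read colorimetrically with DTNB. Inhibition recorded at 40 μM.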

SMILES	pIC50 [1]	pIC50 (DU-145)	pIC50 (K562)	pIC50 [2]	inhibition [3] [%]	TGD (Mus musculus) [days]
Cc1ccc(Cl)cc1-c1cc(Nc2ccc(C(F)(F)F)cc2)nc(N)n1	6.80	6.64	6.85	6.85	–	6
CCOc1ccc(Br)cc1-c1cc(Nc2ccc(C#N)cc2)nc(N)n1	–	6.40	7.15	7.77	–	–
CCOc1ccc(Br)cc1-c1cc(Nc2ccc(C(=O)O)cc2)nc(N)n1	–	–	–	5.57	–	–
Nc1nc(Nc2ccc(Cl)cc2)cc(-c2cc(Cl)ccc2O)n1	–	–	–	5.00	–	–
CCOc1ccc(Cl)cc1-c1cc(Nc2ccc(CCCO)cc2)nc(N)n1	–	< 6.00	< 6.00	–	–	–
CCOc1ccc(Br)cc1-c1cc(Nc2ccc(C(N)=O)cc2)nc(N)n1	–	–	–	6.12	–	–
Cc1ccc(Br)cc1-c1cc(Nc2ccc(Br)cc2)nc(N)n1	–	6.96	7.15	–	–	–
CCOc1ccc(Br)cc1-c1cc(Nc2ccccc2)nc(N)n1	–	< 6.00	6.59	6.92	–	–
CCOc1ccc(Br)cc1-c1cc(Nc2ccc(CC(=O)NO)cc2)nc(N)n1	–	< 6.00	< 6.00	6.40	–	–
CCOc1ccc(Br)cc1-c1cc(Nc2ccc(C(=N)N)cc2)nc(N)n1	–	–	–	< 5.30	–	–
CCOc1ccc(Br)cc1-c1cc(Nc2ccc(C(C)=O)cc2)nc(N)n1	–	7.05	7.30	–	–	–
CCOc1ccc(Br)cc1-c1cc(Nc2ccc(B(O)O)cc2)nc(N)n1	–	6.30	6.70	7.04	–	–
CCOc1ccc(Br)cc1-c1cc(Nc2ccc(CC(=O)O)cc2)nc(N)n1	–	< 6.00	< 6.00	6.68	–	–
CCOc1ccc(Br)cc1-c1cc(Nc2ccc(/C(C)=N\OC)cc2)nc(N)n1	–	< 6.00	< 6.00	6.01	–	–
CCOc1ccc(Br)cc1-c1cc(Nc2cccc(C#N)c2)nc(N)n1	–	< 6.00	6.46	6.14	–	–
CCOc1ccc(Br)cc1-c1cc(Nc2ccc(/C(C)=N\O)cc2)nc(N)n1	–	> 7.30	> 7.30	7.08	–	–
CCOc1ccc(Br)cc1-c1cc(Nc2ccc(C(=O)NO)cc2)nc(N)n1	–	< 6.00	6.15	–	–	–
Nc1nc(Nc2ccc(Cl)cc2)cc(-c2cc(Br)ccc2O)n1	–	< 6.00	< 6.00	–	–	–

Now from value to compound, other results behind:

pIC50 [1]	pIC50 (DU-145)	pIC50 (K562)	pIC50 [2]	inhibition [3] [%]	SMILES	TGD (Mus musculus) [days]
–	< 5.00	5.52	5.15	–	COc1ccc(Cl)cc1-c1cc(N)nc(Nc2ccc(Cl)cc2)n1	–
–	6.89	7.22	–	–	Cc1ccc(Cl)cc1-c1cc(Nc2ccc(Br)cc2)nc(N)n1	–
–	6.60	6.82	7.55	–	COc1ccc(Cl)cc1-c1cc(Nc2ccc(Br)cc2)nc(N)n1	–
–	6.00	6.60	–	–	COc1ccc(Cl)cc1-c1cc(Nc2ccc3c[nH]nc3c2)nc(N)n1	–
–	7.00	7.15	–	–	Cc1ccc(Br)cc1-c1cc(Nc2ccc(Cl)cc2)nc(N)n1	–
–	5.30	6.12	5.15	–	COc1ccc(Cl)cc1-c1nc(N)cc(Nc2ccc(Cl)cc2)n1	–
–	< 6.00	6.35	6.19	–	CCOc1ccc(Cl)cc1-c1cc(Nc2cccc([N+](=O)[O-])c2)nc(N)n1	–
–	6.70	> 7.00	–	–	CCOc1ccc(Cl)cc1-c1cc(Nc2ccc3c[nH]nc3c2)nc(N)n1	–
–	6.92	7.22	7.66	–	Cc1ccc(Cl)cc1-c1cc(Nc2ccc(Cl)cc2)nc(N)n1	–
–	< 5.00	< 5.00	–	–	COc1ccc(Cl)cc1-c1cc(N)nc(Nc2ccc3c[nH]nc3c2)n1	–
–	7.10	7.30	7.80	50	CCOc1ccc(Br)cc1-c1cc(Nc2ccc(Cl)cc2)nc(N)n1	–
–	6.46	6.74	–	–	CCOc1ccc(Cl)cc1-c1cc(Nc2ccc([N+](=O)[O-])cc2)nc(N)n1	–
–	7.15	> 7.92	–	–	CCOc1ccc(Cl)cc1-c1cc(Nc2ccc(Cl)cc2)nc(N)n1	–
–	–	–	5.08	–	Cc1ccc(O)cc1-c1cc(Nc2ccc(Cl)cc2)nc(N)n1	–
–	7.15	> 7.30	–	–	CCOc1ccc(Cl)cc1-c1cc(Nc2ccc(CCO)cc2)nc(N)n1	–
–	< 6.00	< 6.00	6.24	–	CCOc1ccc(Cl)cc1-c1cc(Nc2ccc(CC(=O)O)cc2)nc(N)n1	–
–	6.10	6.82	–	–	COc1ccc(Cl)cc1-c1nc(N)cc(Nc2ccc(Br)cc2)n1	–
–	7.40	> 7.92	–	–	CCOc1ccc(Cl)cc1-c1cc(Nc2ccc(CO)cc2)nc(N)n1	–
–	6.72	> 7.00	–	–	Nc1nc(Nc2ccc(Cl)cc2)cc(-c2cc(Cl)ccc2Cl)n1	–
–	< 5.00	5.52	5.64	–	COc1ccc(Cl)cc1-c1cc(N)nc(Nc2ccc(Br)cc2)n1	–
–	6.40	6.70	6.21	–	Cc1ccc(Cl)cc1-c1cc(Nc2cccc(Br)c2)nc(N)n1	–
–	< 6.00	6.60	6.82	–	Cc1ccc(F)cc1-c1cc(Nc2ccc(Cl)cc2)nc(N)n1	–
–	6.30	6.82	–	–	COc1ccc(Cl)cc1-c1cc(Nc2ccc(Cl)cc2)nc(N)n1	–
–	< 5.00	5.26	–	–	COc1ccc(Cl)cc1-c1nc(N)cc(Nc2ccc3c[nH]nc3c2)n1	–
